Bioassay records from PubChem BioAssay.
Only some compounds are listed: those with a hit (about 3.1% of all), similar ones and a draw of the others.
HSP90 inh = HSP90 refolding inhibition in rabbit reticulocyte lysate. inhibition, % at 5.6 µM. 0.91% of 290,000 active. luciferase refolding luminescence, 3 h;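 active = inhibition above the screen-wide mean plus 3 SD, computed separately per campaign, cut at about 16% in these data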;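 also: 0% = DMSO wells and 100% = 60 µM geldanamycin wells; inhibitors lower the luminescence because luciferase stays unfolded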
HSF-1 act = increases HSF-1 driven luciferase reporter signal; NIH3T3-HGL HSF-1 luciferase reporter, MG132, 8 h; 100% = twice DMSO control signal; activation, % at 9 µM; 1.7% of 300,000 active; AID 504408;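 active = mean replicate activation of at least 50% with a set share of replicates each reaching 50%; inconclusive = only one of those two conditions met; inactive = mean below 50% and too few replicates reaching it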;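 also: 0% = median of the neutral control wells and 100% = twice that signal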
HKDC1 inh = inhibitors of human hexokinase HKDC1. Q2TB90. recombinant HKDC1, G6PDH/diaphorase resazurin coupled fluorescence. inhibition, % at 20 µM. 0.16% of 340,000 active. AID 493160;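 active = inhibition above about 35% when tested at 20 µM, limit read from the data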;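 also: plate controls were DMSO wells with enzyme for no effect and DMSO wells lacking enzyme for full effect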
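Assay system: recombinant HKDC1 hexokinase; detection: coupled resazurin fluorescence, excitation 525 nm, emission 613 nm; benchmarks: DMSO-plus-enzyme-mix negative control, buffer-substituted positive control; compound dosing: single 20 µM dose; schedule: 90 min at room temperature in dark; also added: glucose plus 1 mM ATP as hexokinase substrates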
Tb hexokinase = T. brucei hexokinase 1 inhibition. recombinant TbHK1, G6PDH-coupled NADH A340. inhibition, % at 10 µM. 0.11% of 220,000 active. AID 1430;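 active = inhibition of 50% or more in the single-dose primary screen; inactive = inhibition below 50%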
Hsp70 act = Hsp70 transcriptional activation, primary screen. HeLa Hsp70 promoter luciferase reporter, luminescence; scaled: vehicle 0, proteasome-inhibitor control 100%. activation, % at 10 µM. 0.04% of 200,000 active;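 active = activation above the mean across all tested compounds plus 3 SD, cutoff set per campaign, cut at about 5.5% in these data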;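 also: 100% = MG132 at 30 µM as the positive control and 0% = DMSO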
HSF1 inh = HSF1 inhibition | NIH3T3-HGL HSE-luciferase, MG132-induced, luminescence 8 h; hits give low values | activity change, negative = inhibition, % at 7.5 µM (by protocol) | 0.77% of 300,000 active;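 active = more than half of replicate wells show activity change below -50%, luminescence cut by over half; inconclusive = some wells, but at most half, below -50%; inactive = no replicate well below -50%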;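 also: luciferase reports HSF-1 transcriptional activity via heat shock element; 0% = median of DMSO wells and -100% = zero luminescence signal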
HSP90 confirm = HSP90 inhibition, confirmation assay; shares compounds with HSP90 inh; 64% of 2,300 active; inhibition, % at 5.9 µM; AID 1846; rabbit reticulocyte lysate, luciferase refolding luminescence, 3 h; in the data active = inhibition above about 18%;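 also: 0% = vehicle wells and 100% = reference inhibitor wells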
luciferase ctr = firefly luciferase inhibition, HSP90 counter-screen. shares compounds with HSP90 inh. purified native firefly luciferase, luminescence. inhibition, % at 5.9 µM. 48% of 2,300 active. AID 1847;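 active = inhibition above the mean inhibition of all tested sample wells plus 3 SD, cut at about 10% in these data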;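 also: 0% = DMSO with luciferase and 100% = wells lacking luciferase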
Target sequence (P08659 whole entry, looked up): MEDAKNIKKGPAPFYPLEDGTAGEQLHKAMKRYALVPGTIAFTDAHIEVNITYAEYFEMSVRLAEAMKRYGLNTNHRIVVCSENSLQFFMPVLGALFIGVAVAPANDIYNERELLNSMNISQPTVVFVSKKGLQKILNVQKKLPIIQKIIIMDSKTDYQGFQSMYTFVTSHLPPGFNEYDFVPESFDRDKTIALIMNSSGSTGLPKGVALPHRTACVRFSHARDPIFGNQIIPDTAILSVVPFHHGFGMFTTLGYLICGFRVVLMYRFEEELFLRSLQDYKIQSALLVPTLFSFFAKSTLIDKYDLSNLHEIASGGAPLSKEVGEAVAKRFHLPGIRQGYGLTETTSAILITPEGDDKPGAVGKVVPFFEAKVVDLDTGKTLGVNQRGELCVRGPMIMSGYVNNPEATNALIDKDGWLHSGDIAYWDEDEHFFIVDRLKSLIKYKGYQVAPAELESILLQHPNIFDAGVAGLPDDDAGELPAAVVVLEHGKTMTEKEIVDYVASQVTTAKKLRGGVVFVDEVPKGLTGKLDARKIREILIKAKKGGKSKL
An asterisk follows results filed as active; u = inconclusive; x = no result shown.

SMILES	HSP90 inh	HSF-1 act	HKDC1 inh	Tb hexokinase	Hsp70 act	HSF1 inh	HSP90 confirm	luciferase ctr
CC1/C(=N/O)CC(c2ccco2)NC1c1ccco1 (configuration not stated)	-1	31	-7	1	0	4	x	x
COc1ccc(C(=O)O/N=C(\N)c2ccccn2)c(OC)c1	43*	1	-5	-2	x	-8	11	3
O=C(Cn1cc(CNC(=O)C2CCCCC2)nn1)Nc1cc(C(F)(F)F)ccc1Cl	x	x	-3	x	x	x	x	x
CC1CCN(S(=O)(=O)c2ccc3c(c2)N(CC(=O)NCCN2C(C)CCCC2C)C(=O)CS3)CC1 (configuration not stated)	21*	9	-2	x	x	1	-7	-12
CC1(CC(=O)N/N=C/c2ccc(-c3ccc(C(=O)O)cc3)o2)OCCO1	-1	7	-5	-71	0	-6	x	x
C=CCn1c(SCC(=O)NC2CC2)nnc1-c1ccccn1	0	-3	-4	x	x	-7	x	x
COc1cccc(NC(=O)c2cc3ccccc3oc2=O)c1	28*	u	1	x	x	23	64*	72*
CN1CCc2c(sc(/N=C/c3c[nH]c4ccccc34)c2C#N)C1	2	-25	4	-15	x	-29	x	x
O=C(c1cn(-c2ccccc2)nc1-c1ccc(Br)cc1)N1CCOCC1	95*	16	-5	-8	0	-6	1	-1
CCOc1ccc2nc(COC(=O)c3cccs3)c(C(C)=O)[n+]([O-])c2c1	29*	6	5	-10	x	-7	-5	-11
Cc1ccc(-c2cc(C(=O)N3CCCCCC3)no2)cc1	23*	3	-5	x	x	1	29*	20*
O=C(O)c1ccc(N/N=C/c2cc(Br)cs2)cc1	50*	-38	-3	x	x	-34	70*	71*
COc1ccc(/C=C/C(=O)c2ccc(O)cc2)cc1CN1CCOCC1	-1	35	-10	-32	0	23	x	x
Cc1ccc(NC(=S)N2CCN(S(=O)(=O)c3ccc(F)cc3)CC2)cc1	-1	37	-2	x	x	5	x	x
N/C(=N\OC(=O)c1ccccc1)c1ccccn1	58*	-70	-7	2	0	-65*	38*	87*
COc1cc(C=C2C(=O)c3ccccc3C2=O)cc(OC)c1OC	21*	-1	12	10	0	-6	-6	-8
CC[C@]12c3[nH]c4cc(-c5ccco5)ccc4c3CCN1C(=O)[C@@H](CC(=O)NC(C)(C)C)C[C@@H]2C(=O)N1CCN(C(=O)C2CC2)CC1	x	x	-3	x	x	x	x	x
COCCn1c(C)cc(C2=NNC(=Nc3ccccc3)SC2)c1C	51*	-39	-32	-19	0	-40	39*	33*
N=C1C(c2nc3ccccc3c(=O)[nH]2)=C(O)CN1c1ccccc1	4	x	x	-7	0	x	x	x
CCN(CC(=O)Nc1c(F)cccc1F)C(=O)c1cnccn1	x	28	1	x	x	3	x	x
Cc1ccc(CNCc2ccccc2Cl)cc1	-2	22	-7	-10	0	6	x	x
CC(=O)N(C)c1ccc(N=C2C(=O)Nc3ccccc32)cc1	-3	-4	-3	x	x	-4	x	x
O=C(CCCc1ccccc1)Nc1ccc2c(c1)OCCO2	26*	75*	-6	11	0	36	32*	29*
C#CCOCCOCCOCCNc1nc(N2CCOCC2)nc(N2CCN(C(=O)[C@H](Cc3cc4ccccc4[nH]3)n3cc([C@@H](N)CC(C)C)nn3)CC2)n1	6	-9	6	7	0	0	x	x
O=C(CC1CS(=O)(=O)CC1CC(=O)Nc1ccc2c(c1)OCCO2)Nc1ccc2c(c1)OCCO2 (configuration not stated)	59*	-86	0	-1	0	-82*	68*	62*
SMILES	HSP90 inh	HSF-1 act	HKDC1 inh	Tb hexokinase	Hsp70 act	HSF1 inh	HSP90 confirm	luciferase ctr
O=C1c2ccccc2C(=O)C1c1ccc(Br)cc1	-2	8	-4	x	x	-5	x	x
Cc1ccc(CCNC(=O)c2cc(S(=O)(=O)N3CCCCC3)c[nH]2)cc1	5	28	-1	x	x	4	x	x
COc1ccc(NC(=O)CN(C)C(=O)c2ccc(N3CCCCC3)c([N+](=O)[O-])c2)cc1	x	1	-1	x	x	0	x	x
Cc1ccc2c(c1)N(Cc1cccc(Cl)c1)C(=O)c1cccnc1O2	0	26	-8	-4	0	9	x	x
CC(=O)Nc1ccc(-n2c(=O)c3ccccc3c3ccccc3c2=O)cc1	24*	36	-11	4	0	24	9	-1
CC1Cc2cc(/C(O)=C3/C(=O)C(=O)N(Cc4ccco4)C3c3cccs3)ccc2O1 (configuration not stated)	36*	-45	-3	-14	0	-42	1	1
COc1ccc(C(=O)/C=C/c2ccc(C)cc2)c(OC(=O)c2ccc([N+](=O)[O-])cc2)c1	-3	14	-1	1	0	-5	x	x
COc1ccc(C(=O)Nc2ccc3c(c2)OCCO3)cc1	28*	x	-9	2	0	x	46*	27*
N/C(=N\OC(=O)c1ccc(Cl)cc1Cl)c1ccccc1	16	-59	4	-1	1	u	x	x
CCC(=O)N(C)/C=C1\Sc2ccccc2C1=O	26*	-11	4	-2	0	-5	-10	-25
Cc1cnc(NC(=O)COc2ccc3c(c2)CCC3)s1	18*	46	-5	x	x	26	32*	23*
O=[N+]([O-])c1ccc(NN=Cc2ccccc2O)nc1	x	x	7	x	x	x	x	x
COc1ccc(OC)c(Nc2nc(-c3sc(N)nc3C)cs2)c1	26*	-1	-4	-10	0	-9	2	-7
CC1CCN(C(=O)c2cc3c(ccc4ccccc43)o2)CC1	25*	-7	9	x	x	-7	49*	34*
O=C(Nc1cccc(F)c1)NC1(C(=O)NCC2CCCO2)CCCCC1 (configuration not stated)	-3	-28	-5	x	x	-2	x	x
O=C(NC1CCOc2ccccc21)c1ccc(Cl)nc1 (configuration not stated)	2	4	-3	x	x	-14	x	x
Cc1ccc(F)c(NC(=S)Nc2cccc3ccccc23)c1	18*	-25	x	x	x	-18	-6	-9
